Laboratory results as given in ChEMBL document CHEMBL1152609, “Synthesis and pharmacological exploitation of clioquinol-derived copper-binding apoptosis inducers triggering reactive oxygen species generation and MAPK pathway activation” (2009).
Activity calls are given as the source filed them. No cut-off for these calls is given here.

Experiments:
HeLa [1] = assay: Growth inhibition of human HeLa cells after 48 hrs by MTT assay in presence of 10% FBS supplemented DMEM medium; assay type: functional
Procedure, shortened: (§1)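 Cells seeded at 5 × 10³/well and allowed 24 h to attach, then exposed to compound (DMSO stock) or vehicle for 48 h in 10% FBS DMEM at 37 °C, 5% CO₂. MTT (2 mg/mL in PBS) added for a further 2 h; formazan dissolved in DMSO and read at 570 nm. Inhibition = (1 − At/Ac) × 100. GI₅₀ interpolated from dose-response curves; mean ± SEM of 4–6 experiments; top concentration 40 μM.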

HeLa [2] = assay: Stimulation of reactive oxygen species in human HeLa cells at 3 uM in presence of 5 uM CuCl2 after 1 hr by dihydroethidium dye based fluorescence assay; assay type: functional, cell-based
Procedure, shortened: (§2)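 HeLa cells grown in DMEM with 10% FBS, 2 mM glutamine, penicillin/streptomycin at 37 °C, 5% CO2. Compound given with CuCl2, with or without tempol 1 mM; 0.5% DMSO control, untreated blank. Dihydroethidium 5 µmol/L loaded 30 min, PBS wash, epifluorescence microscopy; four separate cultures, two to six coverslips each.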

[3] = Growth inhibition of human CE81T cells after 48 hrs by MTT assay in presence of 10% FBS supplemented DMEM medium; assay type: functional; procedure, shortened: as §1
HeLa [4] = assay: Growth inhibition of human HeLa cells after 48 hrs by MTT assay in presence of 1 uM CuCl2; assay type: functional; procedure, shortened: as §1
HeLa [5] = assay: Growth inhibition of human HeLa cells after 48 hrs by MTT assay in presence of 100 uM ZnCl2; assay type: functional; procedure, shortened: as §1
HeLa [6] = assay: Growth inhibition of human HeLa cells after 48 hrs by MTT assay in presence of 10 uM CuCl2; assay type: functional; procedure, shortened: as §1
[7] = Growth inhibition of human BT-483 cells after 48 hrs by MTT assay in presence of 10% FBS supplemented DMEM medium; assay type: functional; conditions: BT-483, 48 h; procedure, shortened: as §1
HeLa [8] = assay: Growth inhibition of human HeLa cells after 48 hrs by MTT assay in presence of 50 uM CuCl2; assay type: functional; procedure, shortened: as §1
[9] = Growth inhibition of human SKHep cells after 48 hrs by MTT assay in presence of 10% FBS supplemented DMEM medium; assay type: functional; procedure, shortened: as §1
HeLa [10] = assay: Growth inhibition of human HeLa cells after 48 hrs by MTT assay in presence of 50 uM ZnCl2; assay type: functional; procedure, shortened: as §1
HeLa [11] = assay: Induction of apoptosis in human HeLa cells assessed as accumulation at subG1 phase at 1 uM in presence of 10 uM CuCl2 and 10 uM caspase inhibitor z-VAD after 24 hrs using propidium iodide staining by flow cytometry; assay type: functional
Procedure, shortened: (§3)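 HeLa cells exposed 24 h to test agent; controls were 0.5% DMSO and untreated cells. Optional additions were CuCl₂ 10 μM, tempol 1 mM or z-VAD. Cells were fixed in 80% ethanol and held at −20 °C. They were then stained 30 min at room temperature in the dark with PI 0.08 mg/mL, 0.1% Triton X-100 and RNase A 0.2 mg/mL in PBS. Subdiploid (sub-G1) fraction was quantified by flow cytometry as % of all events.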

[12] = molecular target: T1, MAP kinase p38 (Homo sapiens) (UniProt O15264+Q15759+Q16539+P53778); assay: Activation of p38 phosphorylation in human HeLa cells at 1 uM in presence of 10 uM CuCl2 after 48 hrs by Western blot; assay type: cell-based
Procedure, shortened: (§4)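 HeLa cells grown in DMEM with 10% FBS, 2 mM glutamine and penicillin/streptomycin at 37 °C, 5% CO₂. Treated cells were lysed and the extracts run on Western blot. Membranes were blocked overnight at 4 °C in TBST/5% non-fat milk. Probed with phospho- and total ERK1/2, p38 and JNK antibodies, then anti-mouse or anti-rabbit IgG (1:10,000, 1 h, RT), with ECL detection.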

[13] = Activation of JNK phosphorylation in human HeLa cells at 1 uM in presence of 10 uM CuCl2 after 48 hrs by Western blot; assay type: cell-based; procedure, shortened: as §4
[14] = molecular target: T1, MAP kinase p38 (Homo sapiens); assay: Activation of p38 phosphorylation in human HeLa cells at 1 uM in presence of 10 uM CuCl2 after 24 hrs by Western blot; assay type: cell-based; procedure, shortened: as §4
HeLa [15] = assay: Induction of apoptosis in human HeLa cells assessed as accumulation at subG1 phase at 1 uM after 24 hrs using propidium iodide staining by flow cytometry; assay type: functional; procedure, shortened: as §3
[16] = molecular target: T1, MAP kinase p38 (Homo sapiens); assay: Activation of p38 phosphorylation in human HeLa cells at 1 uM in presence of 10 uM CuCl2 after 48 hrs by Western blot
HeLa [17] = assay: Induction of apoptosis in human HeLa cells assessed as accumulation at subG1 phase at 2 uM after 24 hrs using propidium iodide staining by flow cytometry; assay type: functional; procedure, shortened: as §3
[18] = Activation of JNK phosphorylation in human HeLa cells at 1 uM in presence of 10 uM CuCl2 after 24 hrs by Western blot
HeLa [19] = assay: Induction of apoptosis in human HeLa cells assessed as accumulation at subG1 phase at 1 uM in presence of 10 uM CuCl2 and 1 mM tempol after 24 hrs using propidium iodide staining by flow cytometry; assay type: functional; procedure, shortened: as §3
HeLa [20] = assay: Activation of ERK phosphorylation in human HeLa cells at 1 uM in presence of 10 uM CuCl2 after 24 hrs by Western blot; assay type: cell-based; procedure, shortened: as §4
[21] = molecular target: T1, MAP kinase p38 (Homo sapiens); assay: Activation of p38 phosphorylation in human HeLa cells at 1 uM in presence of 10 uM CuCl2 after 24 hrs by Western blot
HeLa [22] = assay: Activation of ERK phosphorylation in human HeLa cells at 1 uM in presence of 10 uM CuCl2 after 24 hrs by Western blot
[23] = Activation of JNK phosphorylation in human HeLa cells at 1 uM in presence of 10 uM CuCl2 after 24 hrs by Western blot; assay type: cell-based; procedure, shortened: as §4
HeLa [24] = assay: Activation of ERK phosphorylation in human HeLa cells at 1 uM in presence of 10 uM CuCl2 after 48 hrs by Western blot; assay type: cell-based; procedure, shortened: as §4
[25] = Activation of JNK phosphorylation in human HeLa cells at 1 uM in presence of 10 uM CuCl2 after 48 hrs by Western blot
HeLa [26] = assay: Activation of ERK phosphorylation in human HeLa cells at 1 uM in presence of 10 uM CuCl2 after 48 hrs by Western blot
HeLa [27] = assay: Induction of apoptosis in human HeLa cells assessed as accumulation at subG1 phase at 1 uM in presence of 10 uM CuCl2 after 24 hrs using propidium iodide staining by flow cytometry; assay type: functional; procedure, shortened: as §3
HeLa [28] = assay: Stimulation of reactive oxygen species in human HeLa cells at 1 uM in presence of 5 uM CuCl2 after 1 hr by dihydroethidium dye based fluorescence assay; assay type: functional, cell-based; procedure, shortened: as §2
BT-483 = assay: Growth inhibition of human BT-483 cells at 40 uM after 48 hrs by MTT assay in presence of 10% FBS supplemented DMEM medium; assay type: functional, cell-based; procedure, shortened: as §1
CE81T = assay: Growth inhibition of human CE81T cells at 40 uM after 48 hrs by MTT assay in presence of 10% FBS supplemented DMEM medium; assay type: functional, cell-based; procedure, shortened: as §1
SKHep = assay: Growth inhibition of human SKHep cells at 40 uM after 48 hrs by MTT assay in presence of 10% FBS supplemented DMEM medium; assay type: functional, cell-based; procedure, shortened: as §1

Compound | GI50 (HeLa [1]) [µM] | GI50 [3] [µM] | GI50 (HeLa [4]) [µM] | GI50 (HeLa [5]) [µM] | GI50 (HeLa [6]) [µM] | GI50 [7] [µM] | GI50 (HeLa [8]) [µM] | GI50 [9] [µM] | GI50 (HeLa [10]) [µM] | further results
Oc1c(CN2CCCCC2)ccc2cccnc12 | 14.5 | 16.7 | 3 | 12.9 | 0.58 | 26.9 | 0.35 | 16.6 | 8.5 | Activity (HeLa [2]): Active
Cc1ccc(S(=O)(=O)N2CCN(Cc3cc([N+](=O)[O-])c4cccnc4c3O)CC2)cc1 | 0.71 | 5.9 | 0.65 | 0.26 | 0.25 | 1.9 | 0.06 | 14.6 | 0.48 | Activity (HeLa [11]): 1.58%; Activity [12]: Active; Activity [13]: Active; Activity [14]: Active; Activity (HeLa [15]): 6.77%; Activity [16]: Active; Activity (HeLa [17]): 18.57%; Activity [18]: Active; Activity (HeLa [19]): 1.34%; Activity (HeLa [20]): Active; Activity [21]: Active; Activity (HeLa [22]): Active; Activity [23]: Active; Activity (HeLa [24]): Active; Activity [25]: Active; Activity (HeLa [26]): Active; Activity (HeLa [27]): 17.5%; Activity (HeLa [28]): Active
Oc1c(CN2CCCCC2)ccc2ccccc12 | 25.5 | – | 30.7 | 44.5 | 22.8 | – | 48.8 | – | 34 | GI50 (BT-483): inactive; GI50 (CE81T): inactive; GI50 (SKHep): inactive
